These results are taken from publication PMC5510570 (The Journal of organic chemistry, 2017).

“Also recorded” adds a separate entry of the source.

Common to all, as to type: cell-based
Data set [1] relates to human HEp2 cells. The data set is described as follows: Dark cytotoxicity. Conditions: read-out: Dark toxicity IC50, in the dark, up to 200 μM, incubated overnight. The method in brief: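 HEp2 cells kept in 50:50 DMEM:AMEM with 5% FBS and 1% penicillin/streptomycin, seeded at 7500 per well and grown 48 h. Dosed at 0, 6.25, 12.5, 25, 50, 100 and 200 μM final, diluted from DMSO stock, overnight at 37°C, 5% CO₂. Washed with PBS, then 20% CellTiter Blue medium for 4 h, read at 570/615 nm. Untreated set to 100%, 0.2% saponin to 0%.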

Data set [2] relates to human HEp2 cells. The data set is described as follows: Phototoxicity. Conditions: for IC50: read-out: Phototoxicity IC50, 1.5 J/cm^2 light dose, up to 100 μM. The essentials: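 HEp2 cells were grown in 50:50 DMEM:AMEM with 5% FBS and 1% penicillin/streptomycin, plated at 7500 cells/well and grown 48 h. Cells were loaded 24 h with test compound at 0–100 μM (from 32 mM DMSO stock), washed with PBS and given fresh medium. They were irradiated 20 min with a 600 W water-filtered halogen lamp (~1.5 J/cm²) and incubated 24 h. Viability was read with 20% CellTiter Blue (4 h, 570/615 nm), normalized to untreated (100%) and 0.2% saponin (0%).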

The subject of data set [3] is human HEp2 cells. Description: Time-dependent cellular uptake. Conditions: for Cellular uptake at 24 h: 10 μM compound; for Cellular uptake (in words): 0-24 h. The method in brief: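 HEp2 cells, cultured and plated as for cytotoxicity, were exposed to 10 μM test compound for 0, 1, 2, 4, 8 and 24 h. Cells were PBS-washed and lysed in 0.25% Triton X-100/PBS, and fluorescence was read at 485/590 nm against a compound standard curve (0.3125–10 μM). Cell number was measured by CyQuant against a 10⁴–10⁵ cell standard curve. Uptake was expressed as nM compound per cell.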

On to 2,3,5,6,8-Pentaphenyl-BODIPY [BODIPY 4], for which the IC50 was above 200 µM in data set [1] and above 100 µM in data set [2]. For the same compound, in data set [2] (light irradiation 1.5 J/cm^2, up to 100 μM), the “Phototoxicity (in words)” value was “slight phototoxicity”. The “Cellular uptake at 24 h” value in data set [3] was determined as 0.058±0.028 nM/cell. Moreover, the “Cellular uptake (in words)” value in data set [3] (10 μM) was “very low uptake; also recorded: accumulated the least”.

Consider “3,5,8-Triphenyl-2,6-dichloro-BODIPY [BODIPY 2]”, for which the IC50 in data set [1] is above 200 µM; in data set [2], above 100 µM. The “Cellular uptake at 24 h” value in data set [3] is reported as 1.2±0.10 nM/cell. Besides, the “Cellular uptake (in words)” value in data set [3] (10 μM) is “taken-up faster and more efficiently at all times investigated; also recorded: accumulated the most within cells after 24 hours”.

In the case of “3,5,8-Triphenyl-2,6-dithienyl-BODIPY [BODIPY 3]”, the results for the IC50 in data set [1] and in data set [2] were above 200 µM and above 100 µM, respectively. Besides, the “Cellular uptake at 24 h” value in data set [3] is reported as 0.14±0.01 nM/cell. The “Cellular uptake (in words)” value in data set [3] (10 μM) was “very low uptake”.

On to “8-(4-Benzyloxycarbonylphenyl)-3,5-di(4-methoxyphenyl)-2,6-dichloro-BODIPY [BODIPY 6a]”, for which the IC50 in data set [1] is above 200 µM; in data set [2], above 100 µM. Also, in data set [3], the “Cellular uptake at 24 h” value is reported as 0.14±0.01 nM/cell.

As to “8-(4-Cyanophenyl)-3,5-di(4-methoxyphenyl)-2,6-dithienyl-BODIPY [BODIPY 7]”, the IC50 in data set [1] is above 200 µM; in data set [2] it was above 100 µM. Besides, in data set [3], the “Cellular uptake at 24 h” value was 0.12±0.01 nM/cell.

With `COc1ccc(C2=[N+]3C(=C(c4ccc(C#N)cc4)c4cc(Cl)c(-c5ccc(OC)cc5)n4[B-]3(F)F)C=C2Cl)cc1` [BODIPY 6b, 8-(4-Cyanophenyl)-3,5-di(4-methoxyphenyl)-2,6-dichloro-BODIPY], the IC50 in data set [1] was above 200 µM; in data set [2], above 100 µM. Also, the “Cellular uptake at 24 h” value in data set [3] was determined as 0.51±0.01 nM/cell. Also, the “Cellular uptake (in words)” value in data set [3] (10 μM) is given as “higher cellular uptake; also recorded: highest cellular uptake”.

As for `COc1ccc(C2=CC3=C(c4ccc(C#N)cc4)c4cc(-c5ccc(C#N)cc5)c(-c5ccc(OC)cc5)n4[B-](F)(F)[N+]3=C2c2ccc(OC)cc2)cc1` [BODIPY 8, 8-(4-Cyanophenyl)-3,5-di(4-methoxyphenyl)-2-(4-methoxyphenyl)-6-(4-cyanophenyl)-BODIPY], the IC50 in data set [1] is above 200 µM. The IC50 in data set [2] is above 100 µM. Also, in data set [3] (10 μM), the “Time at which uptake plateau was reached” value was determined as 8 h and the “Cellular uptake (in words)” value is recorded as “higher cellular uptake; also recorded: highest cellular uptake”. Further, the “Cellular uptake at 24 h” value in data set [3] is 0.79±0.13 nM/cell.
